Hits are enriched below; roughly 6.7% of the tested compounds scored in any of these assays.
NR3A LBD binder: binders of NR3A ligand-binding domain, primary screen, biophysical, differential scanning fluorimetry, uHTS; Glutamate receptor ionotropic, NMDA 3A (GRIN3A) ligand-binding domain; NR3A LBD differential scanning fluorimetry, Tm shift; 0% = protein alone, 100% = glycine-bound protein; Tm shift relative to glycine control, % at 25 µM; actives 2.5% (n = 340,000); AID 1259313, 2017;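 active = melting temperature shift of at least 10% of the positive control shift, at one fixed dose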
CHOP inhibitor: inhibitors of CHOP promoter induction, primary screen, cell-based, unfolded protein response, luciferase reporter | CHO-K1 CHOP-promoter luciferase, tunicamycin-induced, 15-18 h | inhibition, % at 10 µM | actives 3.8% (n = 220,000) | AID 2732, 2010;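 active = compounds that reduced the stress-induced luciferase reporter signal by more than about 70% of percent inhibition, limit read from the data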;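 also: 0% = tunicamycin plus vehicle and 100% = wells without tunicamycin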
PREPL inh: PREPL enzyme inhibitors, primary screen, biochemical, fluorescence polarization; Prolyl endopeptidase-like (Homo sapiens), Q4J6C6; recombinant PREPL, fluorescence polarization activity-based probe; inhibition, % at 5.96 µM; actives 0.68% (n = 320,000); AID 2751, 2010; in the data active = inhibition above about 43%;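 also: 0% = enzyme with DMSO and 100% = wells lacking enzyme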
Target sequence (Q4J6C6 whole entry, looked up): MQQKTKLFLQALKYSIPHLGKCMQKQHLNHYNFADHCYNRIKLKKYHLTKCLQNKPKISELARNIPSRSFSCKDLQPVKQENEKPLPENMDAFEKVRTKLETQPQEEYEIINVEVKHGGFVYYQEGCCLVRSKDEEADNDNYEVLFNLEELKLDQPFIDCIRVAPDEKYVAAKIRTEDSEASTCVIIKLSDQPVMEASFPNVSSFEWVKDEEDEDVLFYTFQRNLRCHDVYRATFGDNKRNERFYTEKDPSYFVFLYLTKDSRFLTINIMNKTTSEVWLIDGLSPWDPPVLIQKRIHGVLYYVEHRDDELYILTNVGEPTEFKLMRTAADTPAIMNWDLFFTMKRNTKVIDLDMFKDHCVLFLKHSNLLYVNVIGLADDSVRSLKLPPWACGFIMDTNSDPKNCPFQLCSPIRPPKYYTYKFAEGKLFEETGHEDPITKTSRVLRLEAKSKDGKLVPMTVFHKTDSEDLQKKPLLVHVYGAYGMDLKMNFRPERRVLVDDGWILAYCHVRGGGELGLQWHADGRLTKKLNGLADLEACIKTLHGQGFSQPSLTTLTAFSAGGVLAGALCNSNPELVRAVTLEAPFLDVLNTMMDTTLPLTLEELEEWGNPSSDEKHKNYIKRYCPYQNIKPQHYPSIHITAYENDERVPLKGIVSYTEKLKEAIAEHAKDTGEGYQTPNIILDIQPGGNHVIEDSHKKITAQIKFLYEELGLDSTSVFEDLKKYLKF
CSC inhib: cancer stem cell viability inhibitors, primary screen, luminescence | actives 1.1% (n = 300,000) | cancer stem cell-like cells viability | inhibition, % at 7.5 µM; in the data active = inhibition above about 75%; tested in HMLE shEcad cells
Beta apoptosis: inhibitors of cytokine-induced beta cell apoptosis, primary screen, luminescence | INS-1E cytokine-induced death, ATP luminescence, 48 h; percent of positive-control rescue, neutral wells zero | protection from apoptosis, % (concentration not given with the values) | actives 0.8% (n = 300,000);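 active = Every replicate reaches about 75%, or at least half do and their mean reaches it too, limit read from the data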;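 also: 0% = cytokine-treated negative control wells and 100% = positive control rescue; higher means more ATP so stronger rescue from cytokine killing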
T cruzi inh: inhibitors of intracellular T. cruzi growth, primary screen, luminescence, NIH3T3 host cells. T. cruzi beta-gal in NIH3T3, 90 h. inhibition, % (no concentration beside the values). actives 1.4% (n = 300,000). AID 1885, 2009;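 active = mean inhibition across valid replicates above about 55%, limit read from the data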;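 also: signal also drops with host cell toxicity which is not excluded here; 0% = plate median of DMSO wells and 100% = zero luminescence signal; higher percent means less beta-gal luminescence so fewer parasites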
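System – NIH/3T3 host cells with β-galactosidase reporter T. cruzi · Doses – single 50 nL compound addition per well in DMSO · Reagent – 5000 T. cruzi trypomastigotes/well · Medium – Low-serum DMEM with 2% FBS · Timing – ≥90 h infection period, 3 h prior cell attachment · Evaluation – parasite load inhibition, % · Technique – GalScreen luminescence, 60 min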
* = called active by the depositor; ! = a repeat was not active.

Screening CC(C)CCNc1ncnc2c1nnn2Cc1ccccc1Cl returned NR3A LBD binder 0, CHOP inhibitor 79*, PREPL inh 7, Beta apoptosis 7 and T cruzi inh -3.
For COc1ccc(C(=O)NNC(=O)c2ccc(C(C)(C)C)cc2)cc1 the results were NR3A LBD binder -1, CHOP inhibitor 84*, PREPL inh -15, CSC inhib -3, Beta apoptosis -15 and T cruzi inh 12.
`O=C(Nc1ccccc1)C1=C[C@@H](c2coc3ccccc3c2=O)C[C@@H](OCCCCO)O1` gave NR3A LBD binder -1, CHOP inhibitor 33, PREPL inh 2, CSC inhib -11, Beta apoptosis 4 and T cruzi inh -4.
`O=C(O)c1ccc(C=C(c2nc3ccccc3s2)c2nc3ccccc3s2)cc1` gave NR3A LBD binder 3, CHOP inhibitor 10, PREPL inh 1, CSC inhib 82*, Beta apoptosis -1 and T cruzi inh -14.
`O=C(CCCN1C(=O)S/C(=C/C=C/c2ccccc2)C1=O)Nc1ccc(C(=O)O)cc1` gave NR3A LBD binder 2, PREPL inh -38, CSC inhib 5, Beta apoptosis -8 and T cruzi inh -27.
CC(=O)C1=C(C)NC(SCC(=O)c2ccc(Cl)cc2Cl)=C(C#N)C1c1ccco1 (centres undefined) was read as CHOP inhibitor 59, PREPL inh 42, CSC inhib 22, Beta apoptosis 105* and T cruzi inh 66*.
`COc1ccc(CCC(=O)Nc2ccc(OC)c(S(=O)(=O)N3CCCCC3)c2)cc1` gave NR3A LBD binder 0, PREPL inh -1 and Beta apoptosis 0.
Cc1ccc(-c2nc(NCCCO)c3ccccc3n2)cc1 was read as NR3A LBD binder 0, PREPL inh 5, CSC inhib -18, Beta apoptosis 10 and T cruzi inh 24.
For Cc1ccc(C(=O)CC(=O)c2ccccc2)cc1 the results were NR3A LBD binder 34*, PREPL inh -3, CSC inhib -17, Beta apoptosis 6 and T cruzi inh -7.
For O=C(Nc1ccccc1)N1CC=C(c2ccc(F)cc2)CC1 the results were NR3A LBD binder 21*, CHOP inhibitor 22, PREPL inh 30, CSC inhib -4, Beta apoptosis 4 and T cruzi inh 23.
Screening O=C(Nc1cccc(-c2csc(Nc3cccc(C(F)(F)F)c3)n2)c1)c1cc([N+](=O)[O-])cc(C(F)(F)F)c1 returned NR3A LBD binder 2, CHOP inhibitor 40, PREPL inh -2, CSC inhib 62, Beta apoptosis 31 and T cruzi inh 42.
For O=c1c(C(c2ccccc2)c2c(O)sc3ccccc3c2=O)c(O)sc2ccccc12 the results were NR3A LBD binder 5, CHOP inhibitor -3, PREPL inh -11, CSC inhib 88*, Beta apoptosis -6 and T cruzi inh -11.
COc1ccc2c(c1)sc(=N)n2C was read as NR3A LBD binder 1, CHOP inhibitor 11, PREPL inh 5, CSC inhib -12, Beta apoptosis 50 and T cruzi inh 72*.
Screening Cc1cc(C(=O)NN=Cc2ccc(-c3ccc(F)cc3)o2)c(C)o1 returned NR3A LBD binder 16*, PREPL inh 21, CSC inhib -5 and Beta apoptosis -4.
`O=C(COC(=O)c1cncc(Br)c1)NCc1ccc(Cl)cc1` gave NR3A LBD binder 0, CHOP inhibitor 5, PREPL inh -6, CSC inhib -6, Beta apoptosis 0 and T cruzi inh 2.
Screening Clc1cccc(-c2csc(Nc3cccnc3)n2)c1 returned NR3A LBD binder 29*, CHOP inhibitor 37, PREPL inh 28, CSC inhib -13, Beta apoptosis -3 and T cruzi inh 41.
Cc1cc(C)n(Cc2cccc(C(=O)N/N=C/c3cccnc3)c2)n1 was read as NR3A LBD binder 0 and T cruzi inh 4.
For Clc1ccc(Nc2ccc(-n3ccnc3)nn2)cc1Cl the results were NR3A LBD binder 19*, CHOP inhibitor 22, PREPL inh 26, CSC inhib 8, Beta apoptosis 3 and T cruzi inh 13.
For COc1cc(C(=O)Sc2ccc(C)cc2)cc(OC)c1OC the results were NR3A LBD binder 0, CHOP inhibitor 82*, PREPL inh -5, CSC inhib 19, Beta apoptosis -17 and T cruzi inh 18.
O=C(c1cc(COc2cccc3cnccc23)on1)N1CCC(c2ccccc2Cl)C1 (centres undefined) was read as NR3A LBD binder -8, PREPL inh -37, CSC inhib 57, Beta apoptosis 44 and T cruzi inh 63*.
Screening CN(C)CCN(C(=O)c1ccc(S(=O)(=O)N(C)c2ccccc2)cc1)c1nc2ccc(Cl)cc2s1 returned NR3A LBD binder 1, PREPL inh 6, CSC inhib -6, Beta apoptosis 2 and T cruzi inh 63*.
For COC(=O)c1c(C)[nH]c(C(=O)OCC(=O)c2c(N)n(CC(C)C)c(=O)n(C)c2=O)c1C the results were NR3A LBD binder -3, PREPL inh -26, CSC inhib -17 and Beta apoptosis 8.
Screening CCc1ccc(NC(=O)c2cnc(SC)nc2C)cc1 returned NR3A LBD binder 1, CSC inhib -1, Beta apoptosis -4 and T cruzi inh 8.
For Oc1cccc2c(NC(=S)Nc3ccc(OC(F)F)cc3)cccc12 the results were NR3A LBD binder 11*, CHOP inhibitor 33, PREPL inh 6, CSC inhib 2, Beta apoptosis -9 and T cruzi inh -4.
For Oc1c(C(Nc2nccs2)c2ccc(C(F)(F)F)cc2)ccc2cccnc12 (centres undefined) the results were NR3A LBD binder -2, CHOP inhibitor 41 and T cruzi inh 52.
CSc1nccc(NC(=O)c2cccc(Br)c2)n1 was read as NR3A LBD binder 6, PREPL inh -17, CSC inhib 13, Beta apoptosis -2 and T cruzi inh -6.

Screening data: PubChem, several laboratories
